Blank lines part the entries; values can stand above or below the compound they belong to.
Assays:
[1] = system: P388; test: In vivo activity against P388 Lymphocytic Leukemia in CD2F1 mice at the dose of 100 mg/kg, activity expressed as body weight difference; assay type: functional, Mus musculus
In short: (§1)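 CD2F1 mice were inoculated with ascitic fluid holding ca. 10^6 P388 cells. Drug was given daily from 24 h after inoculation, from solutions or suspensions made fresh each day, some as a saline suspension. TDS is survivors/initial animals on day 5. BWD is body weight on day 5 minus day 1. %T/C compares median survival of treated and control mice.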

[2] = system: P388; test: In vivo activity against P388 Lymphocytic Leukemia in CD2F1 mice at the dose of 50 mg/kg, activity expressed as KE; assay type: functional, Mus musculus
[3] = system: P388; test: In vivo activity against P388 Lymphocytic Leukemia in CD2F1 mice at the dose of 25 mg/kg, activity expressed as TDS; 6/6; assay type: functional, Mus musculus; in short: as §1
[4] = system: P388; test: In vivo activity against P388 Lymphocytic Leukemia in CD2F1 mice at the dose of 100 mg/kg, activity expressed as % T/C; assay type: functional, Mus musculus; in short: as §1
[5] = system: P388; test: In vivo activity against P388 Lymphocytic Leukemia in CD2F1 mice at the dose of 200 mg/kg, activity expressed as TDS; 0/6; assay type: functional, Mus musculus; in short: as §1
[6] = system: P388; test: In vivo activity against P388 Lymphocytic Leukemia in CD2F1 mice at the dose of 12.5 mg/kg, activity expressed as % T/C; assay type: functional, Mus musculus; in short: as §1
[7] = system: P388; test: In vivo activity against P388 Lymphocytic Leukemia in CD2F1 mice at the dose of 50 mg/kg, activity expressed as TDS; 6/6; assay type: functional, Mus musculus; in short: as §1
[8] = system: P388; test: In vivo activity against P388 Lymphocytic Leukemia in CD2F1 mice at the dose of 25 mg/kg, activity expressed as body weight difference; assay type: functional, Mus musculus; in short: as §1
[9] = system: P388; test: In vivo activity against P388 Lymphocytic Leukemia in CD2F1 mice at the dose of 25 mg/kg, activity expressed as % T/C; assay type: functional, Mus musculus; in short: as §1
[10] = system: P388; test: In vivo activity against P388 Lymphocytic Leukemia in CD2F1 mice at the dose of 12.5 mg/kg, activity expressed as TDS; 6/6; assay type: functional, Mus musculus; in short: as §1
[11] = system: P388; test: In vivo activity against P388 Lymphocytic Leukemia in CD2F1 mice at the dose of 12.5 mg/kg, activity expressed as KE; assay type: functional, Mus musculus
[12] = system: P388; test: In vivo activity against P388 Lymphocytic Leukemia in CD2F1 mice at the dose of 100 mg/kg, activity expressed as TDS; assay type: functional, Mus musculus; in short: as §1
[13] = system: P388; test: In vivo activity against P388 Lymphocytic Leukemia in CD2F1 mice at the dose of 25 mg/kg, activity expressed as KE; assay type: functional, Mus musculus
[14] = system: P388; test: In vivo activity against P388 Lymphocytic Leukemia in CD2F1 mice at the dose of 50 mg/kg, activity expressed as body weight difference; assay type: functional, Mus musculus; in short: as §1
[15] = system: P388; test: In vivo activity against P388 Lymphocytic Leukemia in CD2F1 mice at the dose of 12.5 mg/kg, activity expressed as body weight difference; assay type: functional, Mus musculus; in short: as §1
[16] = system: P388; test: In vivo activity against P388 Lymphocytic Leukemia in CD2F1 mice at the dose of 100 mg/kg, activity expressed as KE; assay type: functional, Mus musculus
[17] = system: P388; test: In vivo activity against P388 Lymphocytic Leukemia in CD2F1 mice at the dose of 50 mg/kg, activity expressed as % T/C; assay type: functional, Mus musculus; in short: as §1
[18] = Hydrolysis were done at 25 degree C in 0.05 M phosphate buffer (pH 7.4); assay type: ADME
In short: (§2)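 Model pyridinium salts were hydrolysed to pyridones at 25 °C in 0.05 M phosphate buffer, pH 7.4. Decay of the pyridinium UV absorption maximum was monitored over time, giving pseudo-first-order k_obs and half-life.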

[19] = Half life of the compound; assay type: ADME
[20] = In vivo activity against murine M5076 tumor system at the dose of 180 mg/kg, activity expressed as TDS; 3/10; assay type: functional, Mus musculus
In short: (§3)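 M5076: ascitic fluid with ca. 10^6 cells inoculated ip into CD2F1 mice. Dosing started 24 h after inoculation and was then given every 4 days for four doses in total, from solutions or suspensions made fresh each day. Toxicity day survivors were scored on day 5. Body weight difference is day 14 minus day 1. %T/C is based on median survival time versus controls.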

[21] = system: MX1; test: In vivo body weight difference was determined in murine MX-1 tumor system at the dose of 90 mg/kg; assay type: functional, Mus musculus
[22] = system: L1210; test: In vivo body weight difference was determined in murine L1210 tumor system at the dose of 50 mg/kg; assay type: functional, Mus musculus
[23] = system: L1210; test: In vivo activity against murine L1210 tumor system at the dose of 50 mg/kg, activity expressed as KE; assay type: functional, Mus musculus
In short: as §3, with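 “L1210 lymphocytic leukemia:” for “M5076:”, “injected” for “inoculated”, “repeated daily” for “then given every 4 days”, “five” for “four”, “5” for “14”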

[24] = system: MX1; test: In vivo activity against murine MX-1 tumor system at the dose of 90 mg/kg, activity expressed as TDS; 6/6; assay type: functional, Mus musculus
[25] = system: L1210; test: In vivo activity against murine L1210 tumor system at the dose of 50 mg/kg, activity expressed as TDS; 6/6; assay type: functional, Mus musculus
In short: as §3, with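 “L1210 lymphocytic leukemia:” for “M5076:”, “injected” for “inoculated”, “repeated daily” for “then given every 4 days”, “five” for “four”, “5” for “14”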

[26] = In vivo activity against murine M5076 tumor system at the dose of 45 mg/kg, activity expressed as KE; assay type: functional, Mus musculus; in short: as §3
[27] = system: MX1; test: In vivo activity against murine MX-1 tumor system at the dose of 180 mg/kg, activity expressed as TDS; 0/6; assay type: functional, Mus musculus
[28] = system: L1210; test: In vivo activity against murine L1210 tumor system at the dose of 25 mg/kg, activity expressed as %T/C.; assay type: functional, Mus musculus
In short: as §3, with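 “L1210 lymphocytic leukemia:” for “M5076:”, “injected” for “inoculated”, “repeated daily” for “then given every 4 days”, “five” for “four”, “5” for “14”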

[29] = system: P388; test: In vivo activity against P388 Lymphocytic Leukemia in CD2F1 mice at the dose of 400 mg/kg, activity expressed as TDS; 0/6; assay type: functional, Mus musculus; in short: as §1
[30] = system: L1210; test: In vivo activity against murine L1210 tumor system at the dose of 50 mg/kg, activity expressed as %T/C.; assay type: functional, Mus musculus
In short: as §3, with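 “L1210 lymphocytic leukemia:” for “M5076:”, “injected” for “inoculated”, “repeated daily” for “then given every 4 days”, “five” for “four”, “5” for “14”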

[31] = In vivo body weight difference was determined in murine M5076 tumor system at the dose of 90 mg/kg; assay type: functional, Mus musculus
[32] = system: L1210; test: In vivo activity against murine L1210 tumor system at the dose of 100 mg/kg, activity expressed as TDS; 0/6; assay type: functional, Mus musculus
In short: as §3, with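 “L1210 lymphocytic leukemia:” for “M5076:”, “injected” for “inoculated”, “repeated daily” for “then given every 4 days”, “five” for “four”, “5” for “14”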

[33] = In vivo activity against murine M5076 tumor system at the dose of mg/kg, activity expressed as %T/C.; assay type: functional, Mus musculus
[34] = In vivo body weight difference was determined in murine M5076 tumor system at the dose of 180 mg/kg; assay type: functional, Mus musculus
[35] = In vivo activity against murine M5076 tumor system at the dose of 90 mg/kg, activity expressed as TDS; 10/10; assay type: functional, Mus musculus
[36] = In vivo activity against murine M5076 tumor system at the dose of 45 mg/kg, activity expressed as TDS; 10/10; assay type: functional, Mus musculus
[37] = system: P388; test: In vivo body weight difference was determined against P388 Lymphocytic Leukemia in CD2F1 mice at the dose of 25 mg/kg; assay type: functional, Mus musculus
[38] = system: P388; test: In vivo activity against P388 Lymphocytic Leukemia in CD2F1 mice at the dose of 200 mg/kg, activity expressed as TDS; 6/6; assay type: functional, Mus musculus; in short: as §1
[39] = system: L1210; test: In vivo body weight difference was determined in murine L1210 tumor system at the dose of 25 mg/kg; assay type: functional, Mus musculus
[40] = system: L1210; test: In vivo activity against murine L1210 tumor system at the dose of 25 mg/kg, activity expressed as TDS; 6/6; assay type: functional, Mus musculus
In short: as §3, with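 “L1210 lymphocytic leukemia:” for “M5076:”, “injected” for “inoculated”, “repeated daily” for “then given every 4 days”, “five” for “four”, “5” for “14”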

[41] = In vivo activity against murine M5076 tumor system at the dose of 90 mg/kg, activity expressed as KE; assay type: functional, Mus musculus
[42] = In vivo activity against murine M5076 tumor system at the dose of 90 mg/kg, activity expressed as %T/C.; assay type: functional, Mus musculus
[43] = system: P388; test: In vivo body weight difference was determined against P388 Lymphocytic Leukemia in CD2F1 mice at the dose of 200 mg/kg; assay type: functional, Mus musculus
[44] = In vivo body weight difference was determined in murine M5076 tumor system at the dose of 45 mg/kg; assay type: functional, Mus musculus
[45] = system: P388; test: In vivo body weight difference was determined against P388 Lymphocytic Leukemia in CD2F1 mice at the dose of 12.5 mg/kg; assay type: functional, Mus musculus
[46] = system: P388; test: In vivo body weight difference was determined against P388 Lymphocytic Leukemia in CD2F1 mice at the dose of 100 mg/kg; assay type: functional, Mus musculus
[47] = system: P388; test: In vivo body weight difference was determined against P388 Lymphocytic Leukemia in CD2F1 mice at the dose of 50 mg/kg; assay type: functional, Mus musculus
[48] = system: MX1; test: In vivo activity against murine MX-1 tumor system at the dose of 90mg/kg, activity expressed as %T/C.; assay type: functional, Mus musculus
[49] = system: L1210; test: In vivo activity against murine L1210 tumor system at the dose of 25 mg/kg, activity expressed as KE; assay type: functional, Mus musculus
In short: as §3, with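 “L1210 lymphocytic leukemia:” for “M5076:”, “injected” for “inoculated”, “repeated daily” for “then given every 4 days”, “five” for “four”, “5” for “14”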

[50] = system: P388; test: In vivo activity against P388 Lymphocytic Leukemia in CD2F1 mice at the dose of 100 mg/kg, activity expressed as TDS; 6/6; assay type: functional, Mus musculus; in short: as §1
[51] = Hydrolysis at 25 degree C in 0.05 M phosphate buffer (pH 7.4); the rate was too fast to measure these conditions.; assay type: ADME; in short: as §2

Structure (SMILES): CC(C)NC(=O)OCc1c(COC(=O)NC(C)C)c(-c2cc[n+](C)c(Cl)c2)n2c1CCC2.[I-]
BWD [1]: -0.8 g
KE [2]: -1.44
TDS [3]: 6
T/C [4]: 121%
TDS [5]: 0
T/C [6]: 103%
TDS [7]: 6
BWD [8]: 0.4 g
T/C [9]: 103%
TDS [10]: 6
KE [11]: -1.56
TDS [12]: 6
KE [13]: -1.56
BWD [14]: -0.5 g
BWD [15]: -0.1 g
KE [16]: -1.07
T/C [17]: 112%

Structure (SMILES): CC(C)NC(=O)OCc1c(COC(=O)NC(C)C)c(-c2ccc(F)[n+](C)c2)n2c1CCC2.[I-]
KE [2]: 0.32
TDS [3]: 6
TDS [20]: 3
BWD [21]: 0.5 g
BWD [22]: -0.7 g
KE [23]: -2.03
TDS [24]: 6
TDS [25]: 6
T/C [4]: 158%
KE [26]: -1.79
TDS [27]: 0
T/C [28]: 119%
T/C [6]: 112%
TDS [29]: 0
TDS [7]: 6
T/C [30]: 123%
BWD [31]: -1.8 g
TDS [32]: 0
T/C [33]: 115%
T/C [9]: 137%
BWD [34]: -1.4 g
TDS [35]: 10
TDS [36]: 10
BWD [37]: -0.1 g
TDS [10]: 6
TDS [38]: 2
KE [11]: -1.42
BWD [39]: -0.7 g
TDS [40]: 6
KE [41]: -1.4
T/C [42]: 125%
BWD [43]: -0.1 g
KE [13]: 0.06
BWD [44]: -0.5 g
BWD [45]: 1.2 g
BWD [46]: 0.1 g
KE [16]: 1.54
BWD [47]: 0.6 g
T/C [17]: 141%
T/C [48]: 18%
KE [49]: -2.09
TDS [50]: 6

Structure (SMILES): CCOC(=O)c1cc[n+](C)c(Cl)c1.O=S(=O)([O-])C(F)(F)F
K obs [18]: 0.055 min⁻¹
half-life [19]: 360 min

Structure (SMILES): CCOC(=O)c1cc[n+](C)c(F)c1.O=S(=O)([O-])C(F)(F)F
K obs [51]: Rate too fast

Continued, values first:

K obs [18]: 0.0605 min⁻¹
half-life [19]: 11.4 min
Structure (SMILES): Cc1ccc(F)[n+](C)c1.O=S(=O)([O-])C(F)(F)F

K obs [18]: 0.041 min⁻¹
half-life [19]: 1020 min
Structure (SMILES): Cc1cc(Br)c(Cl)[n+](C)c1.O=S(=O)([O-])C(F)(F)F

Reference: ChEMBL document CHEMBL1124794, “Synthesis, chemistry, and antineoplastic activity of alpha-halopyridinium salts: potential pyridone prodrugs of acylated vinylogous carbinolamine tumor inhibitors” (J Med Chem, 1990)
